Reference: ChEMBL document CHEMBL1157638, “Fluorescent epigenetic small molecule induces expression of the tumor suppressor ras-association domain family 1A and inhibits human prostate xenograft” (J Med Chem, 2010)
Activity calls are given as the source filed them. The rule behind the calls is not given here.

Legend:
SF-268 [1] = experiment: Growth inhibition of human SF268 cells assessed as cell growth at 100 nM relative to untreated control; assay type: functional; details: read-out: Activity
Malme-3M [2] = experiment: Growth inhibition of human MALME-3M cells assessed as cell growth at 10 uM relative to untreated control; assay type: functional; details: read-out: Activity
HCT-15 [3] = experiment: Growth inhibition of human HCT15 cells assessed as cell growth at 10 uM relative to untreated control; assay type: functional; details: read-out: Activity
Method in brief: (§1)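 Run externally at the National Cancer Institute as a 59-cell-line panel screen, with concentrations up to 100 μM. Growth was scored relative to control, where negative growth or total cell kill was possible. Data are in the Supporting Information.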

CCRF-CEM [4] = experiment: Growth inhibition of human CCRF-CEM cells assessed as cell growth at 10 uM relative to untreated control; assay type: functional; details: read-out: Activity
SK-MEL-5 [5] = experiment: Growth inhibition of human SK-MEL-5 cells assessed as cell growth at 100 nM relative to untreated control; assay type: functional; details: read-out: Activity
HCC 2998 = experiment: Growth inhibition of human HCC2998 cells assessed as cell growth at 100 nM relative to untreated control; assay type: functional; details: read-out: Activity; method in brief: as §1
SNB-19 = experiment: Growth inhibition of human SNB19 cells assessed as cell growth at 10 nM relative to untreated control; assay type: functional; details: read-out: Activity
SK-MEL-5 [6] = experiment: Growth inhibition of human SK-MEL-5 cells assessed as cell growth at 10 uM relative to untreated control; assay type: functional; details: read-out: Activity
A549 = experiment: Growth inhibition of human A549 cells assessed as cell growth at 10 uM relative to untreated control; assay type: functional; details: read-out: Activity
OVCAR-3 = experiment: Growth inhibition of human OVCAR-3 cells assessed as cell growth at 1 nM relative to untreated control; assay type: functional; details: read-out: Activity
IGROV-1 = experiment: Growth inhibition of human IGROV1 cells assessed as cell growth at 10 uM relative to untreated control; assay type: functional; details: read-out: Activity
MOLT-4 [7] = experiment: Growth inhibition of human MOLT4 cells assessed as cell growth at 1 nM relative to untreated control; assay type: functional; details: read-out: Activity
HT-29 = experiment: Growth inhibition of human HT-29 cells assessed as cell growth at 10 nM relative to untreated control; assay type: functional; details: read-out: Activity
NCI-H322M = experiment: Growth inhibition of human NCI-H322M cells assessed as cell growth at 1 uM relative to untreated control; assay type: functional; details: read-out: Activity
SNB-75 = experiment: Growth inhibition of human SNB75 cells assessed as cell growth at 1 nM relative to untreated control; assay type: functional; details: read-out: Activity
M14 = experiment: Growth inhibition of human M14 cells assessed as cell growth at 10 uM relative to untreated control; assay type: functional; details: read-out: Activity
BT-549 = experiment: Growth inhibition of human BT549 cells assessed as cell growth at 10 uM relative to untreated control; assay type: functional; details: read-out: Activity
SF-539 = experiment: Growth inhibition of human SF539 cells assessed as cell growth at 10 nM relative to untreated control; assay type: functional; details: read-out: Activity
EKVX = experiment: Growth inhibition of human EKVX cells; assay type: functional; method in brief: as §1
KM12 = experiment: Growth inhibition of human KM12 cells assessed as cell growth at 10 uM relative to untreated control; assay type: functional; details: read-out: Activity
MCF7 [8] = experiment: Growth inhibition of human MCF7 cells assessed as cell growth at 1 uM relative to untreated control; assay type: functional; details: read-out: Activity
MCF7 [9] = experiment: Growth inhibition of human MCF7 cells assessed as cell growth at 1 nM relative to untreated control; assay type: functional; details: read-out: Activity
COLO 205 = experiment: Growth inhibition of human COLO205 cells; assay type: functional
ACHN = experiment: Growth inhibition of human ACHN cells assessed as cell growth at 1 nM relative to untreated control; assay type: functional; details: read-out: Activity
RXF 393 = experiment: Growth inhibition of human RXF393 cells assessed as cell growth at 100 nM relative to untreated control; assay type: functional; details: read-out: Activity
NCI-H522 [10] = experiment: Growth inhibition of human NCI-H522 cells assessed as cell growth at 100 nM relative to untreated control; assay type: functional; details: read-out: Activity
CCRF-CEM [11] = experiment: Growth inhibition of human CCRF-CEM cells; assay type: functional
MOLT-4 [12] = experiment: Growth inhibition of human MOLT4 cells; assay type: functional
A498 = experiment: Growth inhibition of human A498 cells assessed as cell growth at 1 nM relative to untreated control; assay type: functional; details: read-out: Activity
NCI-H226 = experiment: Growth inhibition of human NCI-H226 cells assessed as cell growth at 100 nM relative to untreated control; assay type: functional; details: read-out: Activity
PC-3 [13] = experiment: Growth inhibition of human PC3 cells assessed as cell growth at 100 nM relative to untreated control; assay type: functional; details: read-out: Activity
NCI-H23 = experiment: Growth inhibition of human NCI-H23 cells assessed as cell growth at 10 nM relative to untreated control; assay type: functional; details: read-out: Activity
Malme-3M [14] = experiment: Growth inhibition of human MALME-3M cells assessed as cell growth at 1 nM relative to untreated control; assay type: functional; details: read-out: Activity
U-251 = experiment: Growth inhibition of human U251 cells assessed as cell growth at 1 uM relative to untreated control; assay type: functional; details: read-out: Activity
PC-3 [15] = experiment: Growth inhibition of human PC3 cells assessed as cell growth at 1 uM relative to untreated control; assay type: functional; details: read-out: Activity
SR = experiment: Growth inhibition of human SR cells; assay type: functional
OVCAR-8 = experiment: Growth inhibition of human OVCAR8 cells assessed as cell growth at 1 nM relative to untreated control; assay type: functional; details: read-out: Activity
HOP-92 = experiment: Growth inhibition of human HOP92 cells assessed as cell growth at 10 nM relative to untreated control; assay type: functional; details: read-out: Activity; method in brief: as §1
SF-295 = experiment: Growth inhibition of human SF295 cells; assay type: functional
[16] = Growth inhibition of human Hs 578T cells; assay type: functional
HCT-15 [17] = experiment: Growth inhibition of human HCT15 cells assessed as cell growth at 1 uM relative to untreated control; assay type: functional; details: read-out: Activity; method in brief: as §1
[18] = biological target: DNA (cytosine-5)-methyltransferase 3B (Homo sapiens) (UniProt Q9UBC3); experiment: Binding affinity to DNMT3b in human PC3 cells cytoplasm at 5 uM after 1 hr by antibody staining; assay type: cell-based; details: PC-3
Method in brief: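 PC-3 cells were plated overnight on fibronectin/[…]-coated slides and treated with 5 μM compound or DMSO for 1-6 h. Cells were PBS-washed, fixed in 4% formaldehyde, and stained with propidium iodide (nuclei) and anti-DNMT3a or anti-DNMT3b antibody. The compound was excited at 725 nm by multiphoton laser and imaged through a 500-550 nm filter by confocal microscopy.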

NCI-H522 [19] = experiment: Growth inhibition of human NCI-H522 cells assessed as cell growth at 10 uM relative to untreated control; assay type: functional; details: read-out: Activity
[20] = Growth inhibition of human Hs 578T cells assessed as cell growth at 10 uM relative to untreated control; assay type: functional; details: read-out: Activity
SF-268 [21] = experiment: Growth inhibition of human SF268 cells assessed as cell growth at 10 uM relative to untreated control; assay type: functional; details: read-out: Activity
[22] = read-out: LC50 (the source's name)

COc1ccc2c(c1)[nH]c1c(C)c(OS(=O)(=O)c3cccc4c(N(C)C)cccc34)ccc12
growth at 0.1 µM (SF-268 [1]): 96% | growth at 10 µM (Malme-3M [2]): 12% | growth at 10 µM (HCT-15 [3]): 19% | growth at 10 µM (CCRF-CEM [4]): 1% | growth at 0.1 µM (SK-MEL-5 [5]): 91% | growth at 0.1 µM (HCC 2998): 78% | growth at 0.01 µM (SNB-19): 88% | growth at 10 µM (SK-MEL-5 [6]): -28% | growth at 10 µM (A549): 12% | growth at 0.001 µM (OVCAR-3): 100% | growth at 10 µM (IGROV-1): 39% | growth at 0.001 µM (MOLT-4 [7]): 103% | growth at 0.01 µM (HT-29): 106% | growth at 1 µM (NCI-H322M): 52% | growth at 0.001 µM (SNB-75): 107% | growth at 10 µM (M14): 17% | growth at 10 µM (BT-549): 13% | growth at 0.01 µM (SF-539): 95% | GI50 (EKVX): 5.44 µM | TGI (EKVX): > 100 µM | CC50 (EKVX; [22]): > 100 µM | growth at 10 µM (KM12): 6% | growth at 1 µM (MCF7 [8]): 10% | growth at 0.001 µM (MCF7 [9]): 95% | GI50 (COLO 205): 4.24 µM | TGI (COLO 205): > 100 µM | CC50 (COLO 205; [22]): > 100 µM | growth at 0.001 µM (ACHN): 100% | growth at 0.1 µM (RXF 393): 100% | growth at 0.1 µM (NCI-H522 [10]): 100% | GI50 (CCRF-CEM [11]): 2.88 µM | TGI (CCRF-CEM [11]): > 100 µM | CC50 (CCRF-CEM [11]; [22]): > 100 µM | GI50 (MOLT-4 [12]): 4.19 µM | TGI (MOLT-4 [12]): > 100 µM | CC50 (MOLT-4 [12]; [22]): > 100 µM | growth at 0.001 µM (A498): 93% | growth at 0.1 µM (NCI-H226): 85% | growth at 0.1 µM (PC-3 [13]): 96% | growth at 0.01 µM (NCI-H23): 91% | growth at 0.001 µM (Malme-3M [14]): 93% | growth at 1 µM (U-251): 25% | growth at 1 µM (PC-3 [15]): 18% | GI50 (SR): 3.51 µM | TGI (SR): > 100 µM | CC50 (SR; [22]): > 100 µM | growth at 0.001 µM (OVCAR-8): 107% | growth at 0.01 µM (HOP-92): 96% | GI50 (SF-295): 3.4 µM | TGI (SF-295): > 100 µM | CC50 (SF-295; [22]): > 100 µM | GI50 [16]: 36.3 µM | TGI [16]: 93.7 µM | CC50 [16, 22]: > 100 µM | growth at 1 µM (HCT-15 [17]): 25% | Activity [18]: Active | growth at 10 µM (NCI-H522 [19]): 37% | growth at 10 µM [20]: -1% | growth at 10 µM (SF-268 [21]): 27%
